Compound activity (PubChem BioAssay)
STAT1 act: STAT1 signaling activation; NIH 3T3 STAT1-luciferase reporter, IFN-gamma, luminescence; 100% = IFN-gamma alone, no compound; activation (% of control), % at 5.5 µM; 2.6% of 200,000 active;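 active = activation above the screen-wide mean activation plus 3 SD, cut at about 130% in these data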;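 note: raw ratio to IFN-gamma control signal so 100% means no change and 0% no light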
APP 5'UTR act: APP 5'UTR luciferase reporter activation. activation, % at 2 µM. 1% of 190,000 active. SH-SY5Y APP 5'UTR luciferase reporter, luminescence; zero percent = DMSO vehicle wells. AID 1276;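 active = activation above a set limit, based on mean plus 3 SD of controls, cut at about 140% in these data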
STAT1 inh: inhibitors of IFN-gamma induced STAT1 signaling. AID 920. NIH 3T3 STAT1-luciferase reporter, luminescence. inhibition, % at 5.5 µM. 0.35% of 200,000 active;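 active = inhibition above a set limit, the mean inhibition across all tested compounds plus 3 SD, cut at about 34% in these data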;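 note: 0% = IFN-gamma with DMSO and 100% = IFN-gamma with 300 µM nifuroxazide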
STAT3 inh: inhibitors of IL-6 induced STAT3 signaling; inhibition, % at 5.5 µM; 0.89% of 190,000 active; U3A cells, IL-6 STAT3-luciferase reporter, luminescence; host cell line lacks STAT1;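 active = inhibition above the mean inhibition across all screened compounds plus 3 SD, cut at about 44% in these data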;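 note: 0% = DMSO only wells and 100% = 100 µM nifuroxazide control wells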
STAT3 act: STAT3 signaling activation | activation (% of control), % at 5.6 µM | U3A cells, IL-6 STAT3-luciferase reporter, luminescence; 100% = signal with IL-6 EC80 alone | AID 871 | 0.91% of 190,000 active;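 active = activation above the screen-wide mean of compound activation plus 3 SD, cut at about 130% in these data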;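 note: 0% = background luminescence of wells with medium and substrate only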
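Assay system – human STAT1-deficient U3A cells with stable STAT3-luciferase reporter · Also added – IL-6 (33 ng/mL) · Schedule – compound 1 h, then IL-6 6 h at 37 °C · Technique – reporter luminescence signal · Evaluation – % activation versus median of IL-6-stimulated wells · Benchmarks – IL-6-only wells as 100% reference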
NF-kB expr up: raises NF-kB expression in human neuronal cells | NF-kB reporter expression; hits give high values | fold change at 12.5 µM | 1.6% of 190,000 active | AID 1239; in the data active = fold change above about 3.3
An asterisk follows results filed as active; nt = no result shown. Sampled rows, rich in hits. Any-hit rate of the full collection: about 4.9%.

SMILES | STAT1 act | APP 5'UTR act | STAT1 inh | STAT3 inh | STAT3 act | NF-kB expr up
Cc1ccc(N2C(=O)c3ccc(N)cc3C2=O)cc1C | 141* | 34 | -45 | 2 | 101 | 3.7*
CCOc1cc(C2NN=C(c3ccccc3)S2)ccc1OCc1ccccc1Cl (configuration not stated) | 136* | 18 | -41 | -1 | 107 | 3.7*
CCOC(=O)N1CCN(C(=O)c2ccc(SC)cc2OC)CC1 | 99 | 1 | -1 | 12 | 96 | 1.1
COc1ccc2nc(-c3ccco3)c(-c3ccco3)nc2c1 | 99 | 6 | 1 | 4 | 102 | 0.75
CC(=O)c1cccc(Nc2nc(=O)c3cccnc3s2)c1 | 103 | -13 | -1 | 10 | 93 | 3.4*
COc1ccccc1Nc1nc(N)nc(-c2cc3ccccc3o2)n1 | 117 | 31 | -18 | 8 | 98 | 1.2
COC(=O)c1ccc(CSc2nc3ccccc3o2)cc1 | 92 | 126 | 9 | 39 | 70 | 3.8*
COc1cc(CNC23CC4CC(CC(C4)C2)C3)ccc1OCc1ccccc1 | 105 | -1 | -5 | 13 | 97 | 0.88
Cn1cc(C(=O)NCc2ccc(F)cc2)cn1 | 98 | -6 | 4 | 8 | 98 | 1.2
NNc1nc2ccc(Cl)cc2s1 | 109 | 10 | -10 | -17 | 118 | 1.7
Cc1cc(NC(=O)c2cccc(F)c2)ncc1NC(=O)c1ccco1 | 118 | 140* | -19 | 20 | 82 | 3.6*
O=C(Nc1nc2c(s1)CN(Cc1ccccc1)CC2)C1CCC1 | 125 | 9 | -27 | -20 | 117 | 1.9
COc1ccc(C(=O)Nc2cnc3ccccn3c2=O)cc1 | 140* | 72 | -45 | 25 | 84 | 2.4
CCOC(=O)N=Nc1c(O)n(CC(=O)OC)c2ccccc12 | 96 | 4 | 3 | 11 | 100 | 1.3
Cc1ccc(N/C=C/C(=O)c2ccc(C)cc2)cc1 | 144* | 91 | -48 | 28 | 81 | 5.2*
O=C(CSc1nc(-c2ccccc2F)nc2nc[nH]c12)Nc1c(Cl)cc(Cl)cc1Cl | 103 | 15 | -4 | 0 | 99 | 1
Cc1ccc(C(=O)N/N=C/c2ccc3c(c2)OCO3)o1 | 138* | 35 | -42 | -30 | 131 | 2
CN(Cc1c(C(=O)N2CCc3ccccc3C2)nc2ccc(Cl)cn12)C(C1CC1)C1CC1 | 90 | -29 | 9 | -11 | 114 | 0.92
CC(=O)c1cc(NC(=O)c2ccccc2)c(=O)oc1C | 96 | 9 | 4 | 9 | 92 | 6.1*
CCn1cc(CN2CCc3c([nH]c4ccccc34)C2c2cccc(OC)c2)c(C)n1 (configuration not stated) | 102 | 8 | -5 | -30 | 133* | 0.86
CC1CCc2c(nc3sc4c(c3c2N)CCCC4)C1 (configuration not stated) | 135* | 65 | -37 | -14 | 110 | 1.8
O=C(Cc1ccccc1)NCC(=O)N/N=C/c1ccc(Cl)cc1 | 101 | 23 | 1 | 8 | 97 | 1.1
COCCNC(=O)c1n[nH]c2ccccc12 | 110 | 17 | -11 | 0 | 105 | 1.3
O=C(Nc1ccc(Cl)cc1)Nc1cccc(C(=O)O)c1 | 18 | 1 | 88* | 99* | 18 | 2
Oc1ccc(N=C/C=C/c2cccc(Br)c2)cc1-c1nc2ccccc2s1 | 144* | 44 | -49 | -18 | 113 | 1.3
SMILES | STAT1 act | APP 5'UTR act | STAT1 inh | STAT3 inh | STAT3 act | NF-kB expr up
CC(=O)Oc1ccc(Cl)cc1/C=C/c1cc(OC(C)=O)c2ccccc2n1 | 100 | -1 | 2 | -27 | 119 | 1.1
O=C(Nc1nccs1)c1ccc(Br)o1 | 106 | 41 | -7 | -13 | 114 | 1.4
COc1ccc(Nc2cnn(-c3nc4ccccc4s3)c(=O)c2Cl)cc1 | 96 | -19 | 5 | 11 | 89 | 1.9
Brc1ccccc1/C=N/Nc1ccccn1 | 122 | 42 | -25 | -37 | 133 | 2.1
O=C(/C=C/c1ccco1)Nc1nc(-c2ccccn2)cs1 | 129* | 14 | -31 | -18 | 114 | 0.76
O=C(Nc1ccc(CN2CCOCC2)cc1)c1cc2ccccc2o1 | 134* | 168* | -36 | 20 | 87 | 2.9
COc1cccc2cc(C(N)=O)oc12 | 111 | -32 | -14 | 11 | 100 | 1.2
